This note sets out measurements from ChEMBL document CHEMBL4513216, “Probing the Open Global Health Chemical Diversity Library for Multistage-Active Starting Points for Next-Generation Antimalarials” (ACS Infect Dis, 2020).

This data set in a line: Toxicity liver stage against HepG2, at 10uM. Further details: test concentration 10 uM, cell line HepG2-A16-CD81EGFP. It is filed as cell-based. The following applies: human, HepG2-A16-CD81EGFP cells; read-out: INHIBITION
In short, it runs like this: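 Uninfected HepG2-A16-CD81EGFP cells, 3 × 10^3 per well, 1536-well, plated on prespotted compound at 10 μM final, parasite-free screening media added to match infected plates; puromycin 10 μM positive, DMSO 0.5% negative; run in parallel with 48 h PbLuc assay at 37 °C, 5% CO2; viability by CellTiter-Glo luminescence, normalized to controls.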

Turning to `COc1cc(C(=O)N2CCCC(CNS(C)(=O)=O)C2)cc(OC)c1C` (stereo not given), the cytotoxicity at 10 µM is -7.69%.
Under `CN(CCNC(=O)Nc1nccs1)Cc1ccc(F)cc1` stands -1.32%; under `Cc1cc(NC(=O)Cn2ncc(SCC(N)=O)c(Cl)c2=O)ccc1Br`, 15.3%; under `O=C(CCC1CCN(C2Cc3ccccc3C2)CC1)NCC1CCCO1` (stereo not given), 7.36%.
With `Cc1oc(-c2ccco2)nc1CN1CCCC(Cn2cncn2)C1` (stereo not given), the cytotoxicity at 10 µM was -23.5%.
Under `COCCN1CCN(S(=O)(=O)c2ccccc2)Cc2cccnc21` stands 4.77%.
Under `CC(C)=CCN1C[C@@H]2CC[C@H]1CN(C(=O)Cn1c(C)cc(C)nc1=O)C2` stands -4.36%; under `CC(C)(C)N1CC(C(=O)N2CCN(CCn3cccc3)CC2)CC1=O` (stereo not given), 18.7%; under `CCOCC1CCCN(C(=O)NCc2cn3c(C)cccc3n2)C1` (stereo not given), 12.8%.
Under `Cc1ncc(S(C)(=O)=O)c(N2CCCCCC2)n1` stands -0.972%.
Turning to `CN(Cc1cccc(F)c1)C(=O)CN1CCOC(Cn2cncn2)C1` (stereo not given), the cytotoxicity at 10 µM was -2.09%.
Take `Cc1ccccc1-c1ncc(CNCc2csc(C(C)C)n2)s1`: the cytotoxicity at 10 µM amounted to 0.264%.
On to `CC(C)(C)c1nc(C(C)(C)NC(=O)C2CC(=O)N(CC3CC3)C2)no1` (stereo not given), for which the cytotoxicity at 10 µM is -5.4%.
As for `CCC(C)NC(=O)c1cc(S(N)(=O)=O)c(Br)s1` (stereo not given), the cytotoxicity at 10 µM is -4.38%.
Under `CN1C[C@@H](n2cnc(-c3ccccc3)c2-c2ncc[nH]2)C[C@H]1C(=O)O` stands -4.75%.
`CC1=Nc2c(c(=O)[nH]n2C(C)C)C(c2ccccc2)S1` (stereo not given): the cytotoxicity at 10 µM worked out at 5.53%.
For `Cc1cc(C)n(CC2CCCN2C(=O)Cc2csc(C)n2)n1` (stereo not given), the cytotoxicity at 10 µM is 9.3%.
Regarding `CN(C)C(=O)N1C[C@H]2CC[C@@H](C1)N(C/C=C/c1ccc(F)cc1)C2`, the cytotoxicity at 10 µM was -0.545%.
Under `CCCN(CCC)c1ncc(S(=O)(=O)c2ccc(C)cc2)c(N)n1` stands 3.19%.
As to `CCC(NC(=O)NC1CCN(S(C)(=O)=O)CC1)c1cccs1` (stereo not given), the cytotoxicity at 10 µM was -11.6%.
As for `CCc1[nH]c2c(CNc3nccc(N)n3)cc(F)cc2c1C`, the cytotoxicity at 10 µM is -8.36%.
`CCC(C)(C)c1cc(-c2c(C)nn(CCO)c2C)c(C#N)c(N)n1`: the cytotoxicity at 10 µM stood at 3.31%.
`CCn1ncc(CN2CCc3nc(-c4cccnc4)nc(O)c3C2)c1C`: the cytotoxicity at 10 µM was -23.7%.
Under `CN1CCC(c2nnc3n2CCN(S(=O)(=O)c2ccccc2)C3)CC1` stands -2.02%; under `CN1CCN(Cc2cnc3n2CCN(Cc2cccs2)C3)CC1`, -3.24%; under `CN(Cc1ccco1)Cc1cncc2c1CCN(S(C)(=O)=O)C2`, 2.11%.
For the compound `Cn1cc(N2CC3(CCN(CC4CC4)CC3)OCC2=O)cn1`, the cytotoxicity at 10 µM is -6.86%.
With `Cc1nc2c(c(NCCc3nc4c(s3)CCCC4)n1)CCNCC2`, the cytotoxicity at 10 µM is -7.33%.
Consider `O=C(c1cccc2[nH]ccc12)N1CCC2(CCOC2)C1` (stereo not given), for which the cytotoxicity at 10 µM was -151%.
For `O=C(CCc1ccccc1)NCC1CCN(Cc2cccs2)CC1`, the cytotoxicity at 10 µM was -2.68%.
`Oc1ccc(N2CCC(Cc3ccccc3)CC2)nn1`: the cytotoxicity at 10 µM came to 45.4%.
As for `CCc1nc(CCNC(=O)NC2CCC(=O)N(C)C2)sc1C` (stereo not given), the cytotoxicity at 10 µM is 2.78%.
As to `CN1C(=O)CO[C@H]2CN(C(=O)Nc3ccc(F)cc3)C[C@H]21`, the cytotoxicity at 10 µM was -2.22%.
Take `Cc1cccc(CN2CC3C[C@]3(NC(=O)c3cccc(F)c3)C2)n1` (stereo not given in full): the cytotoxicity at 10 µM is -151%.
Consider `CCN1CCCC1CNCc1cc2ccccc2[nH]c1=O` (stereo not given), for which the cytotoxicity at 10 µM is 1.78%.
As for `CCc1ccc(-c2noc(Cn3nc(C(N)=O)ccc3=O)n2)cc1`, the cytotoxicity at 10 µM was -4.22%.
Consider `O=C(O)c1cc(-c2ccncc2F)cc(S(=O)(=O)N2CCCCCC2)c1`, for which the cytotoxicity at 10 µM is -0.2%.
In the case of `COc1ccc(CN2CCN(S(=O)(=O)c3cc(C(=O)O)cs3)CC2)cc1`, the cytotoxicity at 10 µM worked out at 2.03%.
Take `Cc1nc(CSCCC(=O)NCc2ccc(-n3cncn3)nc2)cs1`: the cytotoxicity at 10 µM is -27.2%.
As to `CCOC(C)c1noc(CN2CCN(Cc3cccc(F)c3)CC2)n1` (stereo not given), the cytotoxicity at 10 µM was found to be 7.66%.
Take `COCC1COCCC12CCN(C(=O)CC1=CCCCC1)CC2` (stereo not given): the cytotoxicity at 10 µM is -1.86%.
As for `CCCc1ccc(S(=O)(=O)NC(=O)CCC2CCCO2)cc1` (stereo not given), the cytotoxicity at 10 µM is -25.7%.
Turning to `CN(Cc1nc(Cc2cccc(F)c2)no1)C1CCOCC1`, the cytotoxicity at 10 µM is 2.79%.
As for `CCN(c1ccsc1C(=O)N1CCSCC1)S(=O)(=O)c1ccc(Cl)cc1`, the cytotoxicity at 10 µM worked out at 14.5%.
With `CNC(=O)NCC(=O)Nc1ccccc1N1CCc2ccccc21`, the cytotoxicity at 10 µM turned out to be 2.46%.
Consider `O=C(NC[C@H]1C[C@@H]2CCN1C[C@@H]2CN1CCCC1)c1ccco1`, for which the cytotoxicity at 10 µM was -3.84%.
Under `CCc1cc(N2CCC(n3cc(C(=O)NC4CC4)nn3)CC2)ncn1` stands 27.7%; under `Cn1nccc1-c1ncc2c(c1C(=O)O)CCN(Cc1ccccc1)C2`, 9.97%.
For the compound `NC(=O)CN(Cc1ccc(Br)cc1)C(=O)c1cnccn1`, the cytotoxicity at 10 µM came to 8.48%.
On to `Cc1ncsc1CN1C[C@@H](OCC(=O)N(C)C)[C@H]2OCCC[C@H]21`, for which the cytotoxicity at 10 µM is -139%.
Turning to `Cc1nn(C)c(C)c1NC(=O)Nc1cccnc1N1CCCC1`, the cytotoxicity at 10 µM was determined as 7.31%.
Under `CCOCC1CN(Cc2ccc(F)cc2)Cc2nn(CC3CC3)cc21` (stereo not given) stands 7.43%; under `O=C(c1cccc(F)c1)N1C[C@@H](CN2CCCCC2)[C@@H](CO)C1`, 3.78%.
`CSc1ccc(CNC(c2ccccc2)c2nccn2C)cc1` (stereo not given): the cytotoxicity at 10 µM is 2.39%.
Under `O=C(CN1CC(c2ccccc2)CC1=O)N1CCN(c2nccs2)CC1` (stereo not given) stands -1.7%; under `CCC(C#N)NC(=O)c1cc(Br)c2c(c1)OCCO2` (stereo not given), -15.7%; under `Cc1cc(NC(=O)C(C)C)n(-c2nc(C)c(C)c(=O)[nH]2)n1`, 43.1%.
Turning to `Cc1noc([C@@H]2C[C@H](NS(=O)(=O)Cc3ccccc3)CN2C)n1`, the cytotoxicity at 10 µM stood at 4.5%.
For `N#Cc1ncn(CC(=O)Nc2cc(Cl)ccc2F)n1`, the cytotoxicity at 10 µM is -2.75%.
Take `Cc1nc(C)c(C(=O)N2Cc3ccccc3OCC2CN(C)C)o1` (stereo not given): the cytotoxicity at 10 µM worked out at 2.2%.
For `Cn1cc(C(=O)Nc2ccc(CN3CCOCC3)cn2)cn1`, the cytotoxicity at 10 µM is 6.95%.
Regarding `COCCN(Cc1ccncc1)C(=O)C1COc2ccccc2C1` (stereo not given), the cytotoxicity at 10 µM came to 6.77%.
Under `CN(C)C(=O)N1Cc2nnn(CC3CC3)c2C(COCC2CC2)C1` (stereo not given) stands 8.26%.
With `CN(Cc1ncnn1C)C(=O)c1ccccc1NCc1ccccc1`, the cytotoxicity at 10 µM is 15.3%.
`CC(C)c1noc(C2CCN(S(=O)(=O)c3cccs3)CC2)n1`: the cytotoxicity at 10 µM was determined as 1.47%.
Regarding `c1ccc(-c2n[nH]c(CCNc3nnc(C4CCC4)o3)n2)cc1`, the cytotoxicity at 10 µM worked out at 0.677%.
`CN(Cc1ccco1)[C@@H]1CN(Cc2ccc(F)cc2)[C@@H]2CCCO[C@H]12`: the cytotoxicity at 10 µM was -70.6%.
Under `N#Cc1cccc(CNCCNC(=O)Cc2cccc(F)c2)c1` stands 3.7%.
`CCN(Cc1cnn(CC)c1)Cc1c(Cl)cncc1Cl`: the cytotoxicity at 10 µM was -2.65%.
Regarding `Cc1cc(C2CCCN2C(=O)NCc2ccccn2)on1` (stereo not given), the cytotoxicity at 10 µM came to 1.47%.
Turning to `CCn1ccnc1CN1CCN(C(C)C(=O)N2CCCCCC2)CC1` (stereo not given), the cytotoxicity at 10 µM is -7.01%.
For the compound `COc1ccc(C(C)NS(=O)(=O)c2ccc3c(c2)CCC(=O)N3)cc1F` (stereo not given), the cytotoxicity at 10 µM is -49.7%.
`Cn1cc(C(=O)Nc2ccc3c(c2)CN(C(=O)c2ccco2)CC3)nn1`: the cytotoxicity at 10 µM was found to be 0.0452%.
Take `COc1ccnc(N2CCN(C(=O)c3cccc(C#N)c3)CC2)n1`: the cytotoxicity at 10 µM is -18.2%.
Turning to `CCOC(=O)C1CN(C(=O)C2CCOCC2)Cc2ncn(CC)c21` (stereo not given), the cytotoxicity at 10 µM amounted to 5.65%.
Under `Cc1noc(C)c1CS(=O)(=O)CC(=O)N1CCc2sccc2C1` stands -17%; under `CCCc1noc(C(C)N2CCN(CCn3ccccc3=O)CC2)n1` (stereo not given), 5.6%.
In the case of `Cc1ccc(-c2nc(CNC3CCc4ncnn4C3)no2)cc1` (stereo not given), the cytotoxicity at 10 µM was -1.43%.
Under `CCN(CC)CCCNCC1CCOC(C)(C)C1` (stereo not given) stands -6.01%.
With `CC(C(=O)N1CCCCC1)n1nc(-c2cccs2)cc(N)c1=O` (stereo not given), the cytotoxicity at 10 µM turned out to be 10.8%.
Regarding `Cc1cc(C(=O)N2CC[C@](C)(O)[C@H](C)C2)c(C)n1C`, the cytotoxicity at 10 µM was -1.43%.
Under `Cc1ccc(CNC(=O)C2=NOC3(CCCNC3)C2)cc1` (stereo not given) stands 1.33%; under `COc1ccc(C2CCCN2c2ccc(C#N)cn2)c(OC)c1` (stereo not given), -3.42%.
Under `CC(SCCC(=O)NC(N)=O)c1ccc(F)cc1F` (stereo not given) stands 0.936%; under `CN(C)Cc1ccccc1NC(=O)c1ccc(C#N)cc1`, 4.2%.
Under `CCc1ccc(C(=O)NCC2CCCN2CC)o1` (stereo not given) stands 0.632%; under `COC(=O)c1ccc(CN2CCC(c3noc(C)n3)CC2)s1`, -1.51%; under `Cn1cccc1C(=O)NCc1cn2c(n1)CN(C(=O)c1ccsc1)CC2`, -112%.
`OC[C@H]1CCCN1c1nccc(-c2cncnc2C2CCCCC2)n1`: the cytotoxicity at 10 µM came to 0.0815%.
On to `Cn1cnc2c1CCN(CC(=O)N(Cc1ccccc1F)C1CC1)C2`, for which the cytotoxicity at 10 µM worked out at 4.91%.
Under `CCN1CCN(CC(O)c2ccc(F)cc2)CC1` (stereo not given) stands -9.41%; under `Cc1ccc(C(=O)N2C[C@H]3CCC[C@@]3(COCc3ccncc3)C2)cn1`, 6.64%; under `CN(C)C(=O)COC1COC2(CCN(c3cccc(F)c3)CC2)C1` (stereo not given), -66%.
In the case of `Cc1nc(C)n(CC2CCCN(Cc3cn4c(C)cccc4n3)C2)n1` (stereo not given), the cytotoxicity at 10 µM is -6.01%.
With `Cc1nc(-c2nnc[nH]2)sc1C(=O)N1CCCC(C(F)(F)F)C1` (stereo not given), the cytotoxicity at 10 µM worked out at 7.59%.
